Experimental data: ChEMBL document CHEMBL1137010, “Improved peptide prodrugs of 5-ALA for PDT: rationalization of cellular accumulation and protoporphyrin IX production by direct determination of cellular prodrug uptake and prodrug metabolization” (J Med Chem, 2009)
Activity calls are given as the source filed them. The rule behind the calls is not given here.

Key:
PAM212 [1] = experiment: Drug uptake in mouse PAM212 cells assessed as enhanced PpIX fluorescence at 0.01 mM after 4 hrs; type: ADME, cell-based; settings: pam212, 4 h, 10 µM
Outline: (§1)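 PAM212 cells were seeded 5 × 10^4/well, grown 48 h, PBS-washed and incubated with drug at 0.01 or 0.1 mM in serum-free medium for 4 or 6 h. Untreated wells gave background and ALA wells served as reference. Well fluorescence: excitation 410 nm, emission 635 nm, scans 600–750 nm. Mean intensity (arbitrary units) after control subtraction, calibrated against rhodamine B.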

[2] = Chromatographic hydrophobicity index in acetonitrile solution under isocratic conditions at pH 6.8; type: physicochemical
Outline: (§2)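 RP-HPLC on a C18 column at 35 °C, 0.7 mL/min. Mobile phase was CH3CN or CH3OH with 50 mM aq ammonium formate (pH 6.8). […], with t0 from uracil and tR measured in duplicate. Six isocratic compositions were chosen so that −1.5 < log k < 0.6, and the index was derived from the linear log k versus organic-fraction relation.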

PAM212 [3] = experiment: Drug uptake in mouse PAM212 cells assessed as enhanced PpIX fluorescence at 0.1 mM after 4 hrs; type: ADME, cell-based; settings: pam212, 4 h, 100 µM; outline: as §1
[4] = Chromatographic hydrophobicity index in methanol solution under isocratic conditions at pH 6.8; type: physicochemical; outline: as §2
PAM212 [5] = experiment: Drug uptake in mouse PAM212 cells assessed as PpIX production per mg of protein at 0.1 mM after 4 hrs; type: ADME, cell-based; settings: pam212, 4 h, 100 µM
Outline: (§3)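 Cells (PAM212; A549 in F12K; Caco-2 in EMEM, 37 °C, 5% CO2) were seeded in 100 mm dishes and grown 48 h at 37 °C. After PBS washing they were incubated 4 h at 37 °C with 0.1 or 1 mM drug, washed, lysed 15 min and scraped, then centrifuged at 1800 g for 10 min. Supernatant PpIX was read by fluorescence (410/635 nm) against a PpIX standard curve and normalized to protein by BCA.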

PAM212 [6] = experiment: Drug uptake in mouse PAM212 cells assessed as intracellular 5-aminolaevulinic acid level per mg of protein at 0.1 mM after 4 hrs; type: ADME, cell-based; settings: pam212, 4 h, 100 µM
PAM212 [7] = experiment: Drug uptake in mouse PAM212 cells assessed as PpIX production per mg of protein at 1 mM after 4 hrs; type: ADME, cell-based; settings: pam212, 4 h, 1000 µM; outline: as §3
PAM212 [8] = experiment: Drug uptake in mouse PAM212 cells assessed as intracellular 5-aminolaevulinic acid level per mg of protein at 1 mM after 4 hrs; type: ADME, cell-based; settings: pam212, 4 h, 1000 µM
PAM212 [9] = experiment: Phototoxicity against mouse PAM212 cells assessed as cell viability at 0.1 mM after 4 hrs irradiated with 2.5 J/cm2 blue light by MTT assay relative to control; type: functional; settings: PAM212, light or radiation study, read-out: Activity
Outline: (§4)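 PAM212 cells were seeded about 5 × 10^4/well, grown 48 h, PBS-washed and incubated 4 h with drug at 0.01, 0.1 or 1 mM. Blue light (peak 420 nm) was delivered at 2.5 J/cm², although the methods section states 1.25 J/cm². Medium was then replaced and cells kept 24 h. MTT 1 mg/mL for 3 h, DMSO, A570; survival as % of non-irradiated drug-treated controls.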

Caco-2 [10] = experiment: Drug uptake in human Caco-2 cells assessed as intracellular 5-aminolaevulinic acid level per mg of protein at 1 mM after 4 hrs; type: ADME, cell-based; settings: caco-2, 4 h, 1000 µM
Caco-2 [11] = experiment: Drug uptake in human Caco-2 cells assessed as PpIX production per mg of protein at 1 mM after 4 hrs; type: ADME, cell-based; settings: caco-2, 4 h, 1000 µM; outline: as §3
PAM212 [12] = experiment: Phototoxicity against mouse PAM212 cells assessed as cell viability at 0.01 mM after 4 hrs irradiated with 2.5 J/cm2 blue light by MTT assay relative to control; type: functional, cell-based; outline: as §4
A549 [13] = experiment: Drug uptake in human A549 cells assessed as PpIX production per mg of protein at 0.1 mM after 4 hrs; type: ADME, cell-based; settings: a549, 4 h, 100 µM; outline: as §3
A549 [14] = experiment: Drug uptake in human A549 cells assessed as intracellular 5-aminolaevulinic acid level per mg of protein at 0.1 mM after 4 hrs; type: ADME, cell-based; settings: a549, 4 h, 100 µM
PAM212 [15] = experiment: Drug uptake in mouse PAM212 cells assessed as enhanced PpIX fluorescence at 0.01 mM after 6 hrs; type: ADME, cell-based; settings: pam212, 6 h, 10 µM; outline: as §1
PAM212 [16] = experiment: Cytotoxicity against mouse PAM212 cells after 24 hrs in absence of 2.5 J/cm2 blue light by MTT assay; type: functional, cell-based
Outline: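 Dark toxicity. PAM212 keratinocytes (RPMI-1640, 10% FCS) were seeded about 5 × 10^4 cells/well and grown 48 h, PBS-washed, then given drug for 4 h without irradiation. Medium was replaced and cells were kept a further 24 h. MTT 1 mg/mL for 3 h, formazan dissolved in DMSO, absorbance at 570 nm.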

PAM212 [17] = experiment: Drug uptake in mouse PAM212 cells assessed as enhanced PpIX fluorescence at 0.1 mM after 6 hrs; type: ADME, cell-based; settings: pam212, 6 h, 100 µM; outline: as §1

Row | Compound | CHI [2] | Drug uptake (PAM212 [3]) | CHI [4] | Drug uptake (PAM212 [5]) [ng/mg] | Drug uptake (PAM212 [6]) [µg/mg] | Drug uptake (PAM212 [7]) [ng/mg] | Drug uptake (PAM212 [8]) [µg/mg] | other results
1 | COCCOC(=O)CCC(=O)CNC(=O)[C@H](Cc1ccccc1)NC(C)=O | 38.26 | Active | 79.03 |  |  |  |  | Drug uptake (PAM212 [1]): Active
2 | COC(=O)CCC(=O)CNC(=O)[C@H](CC(=O)O)NC(C)=O | 19.62 |  | 24.27 | 19.1 | 0.41 | 20.2 | 1.94 | 
3 | CCCCCCOC(=O)CCC(=O)CNC(=O)[C@H](Cc1ccccc1)NC(C)=O | 56.64 | Active | 97.31 | 284 | 4.14 | 247 | 18.9 | viability at 100 µM (PAM212 [9]): 3%; Drug uptake (PAM212 [1]): Active; Drug uptake (Caco-2 [10]): 14.8 µg/mg; Drug uptake (Caco-2 [11]): 480 ng/mg; Activity (PAM212 [12]): Active; Drug uptake (A549 [13]): 10.1 ng/mg; Drug uptake (A549 [14]): 1.63 µg/mg
4 | COC(=O)CCC(=O)CNC(=O)[C@H](C)NC(C)=O | 14.18 | Active | 17.08 | 10.9 | 0.88 | 12.9 | 3.93 | viability at 100 µM (PAM212 [9]): 3%; Drug uptake (PAM212 [15]): Active; Activity (PAM212 [16]): inactive; Drug uptake (PAM212 [1]): Active
5 | COC(=O)CCC(=O)CNC(=O)[C@H](CCCCN)NC(C)=O | 8.48 |  | 13.61 | 13.2 | 0.68 | 20.2 | 3.06 | 
6 | CCOC(=O)CCC(=O)CNC(=O)[C@H](Cc1ccccc1)NC(C)=O | 44.01 | Active | 57.58 |  |  |  |  | Drug uptake (PAM212 [1]): Active
7 | COC(=O)CCC(=O)CNC(=O)[C@@H](C)NC(C)=O | 17.3 |  | 17.3 |  |  |  |  | 
8 | COC(=O)CCC(=O)CNC(=O)[C@H](Cc1c[nH]c2ccccc12)NC(C)=O | 37.35 |  | 22.08 | 26.6 | 2.41 | 38.9 | 10.3 | Drug uptake (Caco-2 [10]): 8.35 µg/mg; Drug uptake (Caco-2 [11]): -5.9 ng/mg; Drug uptake (A549 [13]): -0.02 ng/mg; Drug uptake (A549 [14]): 0.23 µg/mg
9 | COC(=O)CCC(=O)CNC(=O)[C@H](CO)NC(C)=O | 14.61 |  | 36.43 | 33.9 | 0.5 | 222 | 2.17 | 
10 | CC(=O)N[C@@H](Cc1ccccc1)C(=O)NCC(=O)CCC(=O)O[C@@H]1C[C@H](C)CCC1C(C)C (stereo partly drawn) | 53.22 | Active | 110.53 |  |  |  |  | Drug uptake (PAM212 [1]): Active
11 | CC[C@H](C)[C@H](NC(C)=O)C(=O)NCC(=O)CCC(=O)OC | 37.14 |  | 46.91 | 40.2 | 1.64 | 22.3 | 7.1 | 
12 | COC(=O)CCC(=O)CNC(=O)[C@H]1CCCN1C(C)=O | 18.7 |  | 27.34 |  |  |  |  | 
13 | COC(=O)CCC(=O)CNC(=O)[C@H](Cc1cnc[nH]1)NC(C)=O | 15.59 |  | 28.89 |  |  |  |  | 
14 | COC(=O)CCC(=O)CNC(=O)[C@H](CCC(=O)O)NC(C)=O | 23.14 | Active | 35.01 | 165 | 1.2 | 276 | 5.04 | viability at 100 µM (PAM212 [9]): 3%; Activity (PAM212 [16]): inactive; Drug uptake (PAM212 [17]): Active
15 | NCC(=O)CCC(=O)O [AMINOLEVULINIC ACID] |  |  |  | 108 | 0.81 | 310 | 3.41 | viability at 100 µM (PAM212 [9]): 11%; Drug uptake (Caco-2 [10]): 2.66 µg/mg; Drug uptake (Caco-2 [11]): 603 ng/mg; Activity (PAM212 [12]): inactive; Drug uptake (A549 [13]): 39.9 ng/mg; Drug uptake (A549 [14]): 0.08 µg/mg
16 | COCCOCCOC(=O)CCC(=O)CNC(=O)[C@H](Cc1ccccc1)NC(C)=O | 38.88 | Active | 58.35 |  |  |  |  | Drug uptake (PAM212 [1]): Active
17 | COC(=O)CCC(=O)CNC(=O)[C@@H](Cc1ccccc1)NC(C)=O | 37.71 |  | 52.62 | 4.57 | 1.07 | -2.99 | 4.35 | 
18 | COC(=O)CCC(=O)CNC(=O)[C@@H](NC(C)=O)C(C)C | 25.64 | Active | 41.6 |  |  |  |  | 
19 | COC(=O)CCC(=O)CNC(=O)[C@H](CC(C)C)NC(C)=O | 36.67 | Active | 50.92 | 276 | 2.8 | 290 | 12.2 | viability at 100 µM (PAM212 [9]): 3%; Drug uptake (PAM212 [15]): Active; Activity (PAM212 [16]): inactive; Drug uptake (PAM212 [1]): Active; Drug uptake (Caco-2 [10]): 6.54 µg/mg; Drug uptake (Caco-2 [11]): 612 ng/mg; Drug uptake (A549 [13]): 5.91 ng/mg; Drug uptake (PAM212 [17]): Active; Drug uptake (A549 [14]): 0.2 µg/mg
20 | COC(=O)CCC(=O)CNC(=O)[C@H](NC(C)=O)C(C)C | 24.74 |  | 40.76 |  |  |  |  | 
21 | COC(=O)CCC(=O)CNC(=O)[C@H](Cc1ccc(O)cc1)NC(C)=O | 34.14 |  | 40.73 |  |  |  |  | 
22 | COC(=O)CCC(=O)CNC(=O)[C@@H](Cc1c[nH]c2ccccc12)NC(C)=O | 37.32 |  | 22.08 |  |  |  |  | 
23 | COC(=O)CCC(=O)CNC(=O)[C@@H](CC(C)C)NC(C)=O | 33.89 |  | 50.76 |  |  |  |  | 
24 | COC(=O)CCC(=O)CNC(=O)CNC(C)=O | 10.31 |  | 18.77 |  |  |  |  | 
25 | COC(=O)CCC(=O)CNC(=O)[C@@H]1CCCN1C(C)=O | 18.69 |  | 27.47 |  |  |  |  | 
